Rows were chosen to be rich in hits. Some 2.2% of all compounds tested hit in one or more screens of this group.
STAT3 inh – IL-6 driven STAT3 reporter inhibitors, primary screen, U3A cells, luciferase, luminescence, MLSCN library | IL-6 STAT3-luciferase reporter; host cell line lacks STAT1 | inhibition, % at 5.5 µM | 190,000 tested, 0.89% active | AID 862, 2007;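 active = inhibition above the mean inhibition across all screened compounds plus 3 SD, cut at about 44% in these data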;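 note: 0% = DMSO only wells and 100% = 100 µM nifuroxazide control wells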
TRAIL sens C8 – viability loss with TRAIL in NB7+C8 cells, primary screen, TRAIL sensitizer project, cell-based, ATPlite luminescence | 360,000 tested, 1% active | AID 624354, 2012 | inhibition (viability loss, TRAIL sensitization), % at 10 µM;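 active = compounds causing at least 50% loss of cell viability in the single-dose screen, relative to plate controls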
HSP90 refold inh – HSP90 inhibitors, primary screen, cell lysate, luminescence | Rabbit reticulocyte lysate, luciferase refolding luminescence, 3 h | inhibition, % at 5.6 µM | 290,000 tested, 0.91% active | AID 1789, 2009;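 active = inhibition above the screen-wide mean plus 3 SD, computed separately per campaign, cut at about 16% in these data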;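 note: 0% = DMSO wells and 100% = 60 µM geldanamycin wells; inhibitors lower the luminescence because luciferase stays unfolded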
FLuc stim CS – FLuc activators, initial screening, artefact control for FLuc-dependent activation tests, biochemical, ATPlite luminescence; ATPlite luciferase biochemical, 10 min; 0 = ATP-free wells, 1 = DMSO control; activation factor at 10 µM; Luciferin 4-monooxygenase (Photinus pyralis), P08659; AID 1027, 2008; 200,000 tested, under 10 active;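 active = luciferase activation factor, scaled between plate controls, of at least 2 with compound at 10 µM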
Target sequence (P08659 whole entry, looked up): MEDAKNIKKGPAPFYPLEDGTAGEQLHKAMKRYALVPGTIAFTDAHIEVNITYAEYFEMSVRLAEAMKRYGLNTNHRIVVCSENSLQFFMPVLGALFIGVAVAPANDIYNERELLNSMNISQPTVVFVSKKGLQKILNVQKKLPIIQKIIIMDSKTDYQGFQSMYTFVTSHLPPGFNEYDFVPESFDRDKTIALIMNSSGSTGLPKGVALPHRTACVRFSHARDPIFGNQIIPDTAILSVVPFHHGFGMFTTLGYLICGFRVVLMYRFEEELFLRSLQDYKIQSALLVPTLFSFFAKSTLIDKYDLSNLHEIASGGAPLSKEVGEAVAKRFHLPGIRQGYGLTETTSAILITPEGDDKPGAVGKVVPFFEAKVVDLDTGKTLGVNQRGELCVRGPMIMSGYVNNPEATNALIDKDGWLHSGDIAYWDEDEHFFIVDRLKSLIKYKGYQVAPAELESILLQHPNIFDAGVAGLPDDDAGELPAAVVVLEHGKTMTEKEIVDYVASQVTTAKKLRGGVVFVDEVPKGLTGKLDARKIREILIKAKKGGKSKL
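Assay system: Luciferase/luciferin detection reagent, cell-free biochemical luciferase assay / Also added: ATP substrate / Schedule: 10 min at ambient temperature / Measured by: luminescence measurement of luciferase light output / Benchmarks: low control with PBS replacing ATP, high control enzyme plus ATP without compound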
FLuc inh counter – firefly luciferase enzyme inhibitors, primary screen, artefact control for luciferase-based inhibitor screens, biochemical, luminescence, ATPLite | 10 min | 200,000 tested, 1.5% active | inhibition, % at 10 µM;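 active = inhibition above about 50% when tested at 10 µM, limit read from the data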
PPC-1+TRAIL kill – compounds killing PPC-1 cancer cells with TRAIL present, primary screen, TRAIL potentiator project, ATPLite luminescence, uHTS; PPC-1 cells + TRAIL, ATPLite viability luminescence; cell killing (% activity), % at 4 µM or 5 µM; 220,000 tested, 0.41% active; AID 1443, 2008;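 active = cell killing above 50% in the first pass at 4 µM, then a duplicate retest at 5 µM averaging 50% or more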;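 note: plate controls were cells with TRAIL plus DMSO for no effect and medium-only wells lacking cells for full effect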
The depositor's hits bear a star.

Screening Cc1nc(Nc2ccccc2)sc1C(=O)c1ccccc1 returned TRAIL sens C8 -3, HSP90 refold inh -1 and PPC-1+TRAIL kill 4.
CC(=O)c1nnn(-c2ccc([N+](=O)[O-])cc2C)c1C was read as STAT3 inh 3, TRAIL sens C8 -2, HSP90 refold inh -2, FLuc stim CS 1.1, FLuc inh counter -10 and PPC-1+TRAIL kill 4.
`N#Cc1ccccc1N/C=C/C(=O)c1ccc(Cl)cc1` gave TRAIL sens C8 51*.
`CCOC(=O)CSc1ccc(-c2nc3cc(C)c(C)cc3[nH]2)cn1` gave STAT3 inh 15, TRAIL sens C8 47, HSP90 refold inh 2, FLuc stim CS 0.4, FLuc inh counter 64* and PPC-1+TRAIL kill 37.
CCOc1ccccc1NC(C)C(=O)NC(=O)NC1CCCCC1 (configuration not stated) was read as TRAIL sens C8 -10.
`Cc1ccc2nc(-c3ccc(SCC(=O)Nc4ccc5c(c4)OCCO5)nc3)[nH]c2c1` gave STAT3 inh -8, TRAIL sens C8 46, HSP90 refold inh -2, FLuc stim CS 0.4, FLuc inh counter 62* and PPC-1+TRAIL kill 46.
For O=C(/C=C/c1ccc(Cl)cc1Cl)Nc1cccc(S(=O)(=O)NC2=NCCCCC2)c1 the results were STAT3 inh 0, TRAIL sens C8 25, HSP90 refold inh -4, FLuc stim CS 0.4, FLuc inh counter 55* and PPC-1+TRAIL kill 18.
`Nc1ccc(C=C2C=Cc3ccccc32)cc1` gave TRAIL sens C8 9.
`COc1ccccc1NC(=S)N/N=C/c1ccc(O)cc1` gave STAT3 inh 37, TRAIL sens C8 46, HSP90 refold inh 8, FLuc stim CS 1, FLuc inh counter 5 and PPC-1+TRAIL kill 32.
Cc1nc2sc(C(c3ccccc3)N3CCN(c4ccccc4F)CC3)c(O)n2n1 (configuration not stated) was read as STAT3 inh 3, TRAIL sens C8 2, HSP90 refold inh 6, FLuc stim CS 1, FLuc inh counter 1 and PPC-1+TRAIL kill 15.
O=C(N/N=C/c1ccc[nH]1)c1ccncc1 was read as STAT3 inh 4, TRAIL sens C8 4, HSP90 refold inh 1, FLuc stim CS 1, FLuc inh counter -1 and PPC-1+TRAIL kill -2.
For N#C/C(C(=O)N1CCOCC1)=C1/SC(Cc2ccccc2Cl)C(=O)N1c1ccccc1 (configuration not stated) the results were STAT3 inh 4, TRAIL sens C8 0, HSP90 refold inh -1, FLuc stim CS 1.1, FLuc inh counter -6 and PPC-1+TRAIL kill 10.
For CNC(=S)N/N=C/C1=CCC2CC1C2(C)C (configuration not stated) the results were STAT3 inh 1, TRAIL sens C8 6, HSP90 refold inh 0, FLuc stim CS 0.4, FLuc inh counter 62* and PPC-1+TRAIL kill 25.
`COc1ccc(/C(N)=N/OC(=O)c2ccc3c(c2)OCO3)cc1OC` gave STAT3 inh -7, TRAIL sens C8 82*, HSP90 refold inh -2, FLuc stim CS 0.4, FLuc inh counter 62* and PPC-1+TRAIL kill 49.
Screening CC(C)CC1NC(=O)N(CC(=O)Nc2ccc(OCc3ccccc3)cc2)C1=O (configuration not stated) returned TRAIL sens C8 5.
O=C(CN1CCC(NC(=O)Nc2ccccc2-c2ccccc2)CC1)NCc1ccco1 was read as STAT3 inh -3, TRAIL sens C8 -2, HSP90 refold inh -2, FLuc stim CS 1.1, FLuc inh counter -10 and PPC-1+TRAIL kill 28.
Screening O=C(Nc1ccc(O)cc1)c1ccc(NC(=O)c2cccs2)cc1 returned TRAIL sens C8 66* and HSP90 refold inh -3.
Screening CSCCC(NC(=O)OC(C)(C)C)C(=O)Oc1ccc2c(=O)c(-c3ccc4c(c3)OCCO4)coc2c1 (configuration not stated) returned STAT3 inh 23, TRAIL sens C8 56*, HSP90 refold inh 4, FLuc stim CS 0.7, FLuc inh counter 26 and PPC-1+TRAIL kill 32.
Screening O=C(C[n+]1ccc(/C=N/O)cc1)N1CCCCC1 returned TRAIL sens C8 -9, HSP90 refold inh -1 and PPC-1+TRAIL kill -4.
Screening COc1cc(NC(=O)c2cccnc2)c(Cl)cc1NC(=O)c1ccc(Cl)cc1 returned TRAIL sens C8 -6 and HSP90 refold inh -2.
For CNC[C@@H](Cc1ccccc1)NC[C@@H](CC1CCCCC1)NCCCc1ccccc1 the results were TRAIL sens C8 96* and HSP90 refold inh 1.
Screening O=C(O/N=C1/CCSc2ccccc21)c1ccc(F)cc1 returned STAT3 inh -38, TRAIL sens C8 -6, HSP90 refold inh -1, FLuc stim CS 0.1, FLuc inh counter 88* and PPC-1+TRAIL kill 0.
For Cc1ccc(C(=O)NCCc2csc(C)n2)cc1 the results were STAT3 inh 6, TRAIL sens C8 39, HSP90 refold inh -1, FLuc stim CS 0.4, FLuc inh counter 58* and PPC-1+TRAIL kill 39.
`COc1ccc(/C(N)=N/OC(=O)c2c(-c3ccccc3Cl)noc2C)cc1OC` gave TRAIL sens C8 93* and HSP90 refold inh 1.
`COc1ccc(C2C(C(=O)N3CCN(c4ccccc4)CC3)c3ccccc3C(=O)N2C)cc1` (configuration not stated) gave STAT3 inh 1, TRAIL sens C8 59*, HSP90 refold inh 2, FLuc stim CS 1.1, FLuc inh counter -10 and PPC-1+TRAIL kill 43.
Screening COc1ccc2c(c1OC)C(=O)N1c3ccccc3C(=O)N(c3ccccc3)C21 (configuration not stated) returned STAT3 inh 49*, TRAIL sens C8 20, HSP90 refold inh 3, FLuc stim CS 1.1, FLuc inh counter -5 and PPC-1+TRAIL kill 20.
For CC1(C(=O)O)CCCN1C(=O)c1cccc2ccccc12 (configuration not stated) the results were TRAIL sens C8 3.
`Cc1ccc2nc(/C(C#N)=C\c3ccc([N+](=O)[O-])o3)[nH]c2c1` gave STAT3 inh 8, TRAIL sens C8 81*, HSP90 refold inh 4, FLuc stim CS 1, FLuc inh counter -2 and PPC-1+TRAIL kill 32.
`COCCn1c(C)cc(C(=O)CSc2ccc(NC(C)=O)cc2)c1C` gave STAT3 inh 12, TRAIL sens C8 7, HSP90 refold inh 3, FLuc stim CS 1, FLuc inh counter 1 and PPC-1+TRAIL kill 0.
Screening COc1ccc(CN(C)C(=O)c2ccc(OCC(=O)N3CCOCC3)c(OC)c2)cc1 returned TRAIL sens C8 13.
Screening CCN(CC)S(=O)(=O)c1ccc(C)c(NC(=O)COC(=O)CNC(=O)c2ccc(C(C)(C)C)cc2)c1 returned STAT3 inh -2, TRAIL sens C8 -4, HSP90 refold inh -3, FLuc stim CS 0.2, FLuc inh counter 81* and PPC-1+TRAIL kill 18.
Screening Cc1ccc(C(=O)N/N=C\c2c(C)nn(-c3ccccc3)c2Cl)cn1 returned STAT3 inh -2, TRAIL sens C8 45, HSP90 refold inh 7, FLuc stim CS 0.5, FLuc inh counter 51* and PPC-1+TRAIL kill 3.
Screening Cc1cc(C)c2c(=O)cc(C(=O)NCc3ccccc3)oc2c1 returned TRAIL sens C8 1 and HSP90 refold inh 1.
Screening Cc1cc(SCC(=O)Nc2ccccc2)nc(C)n1 returned STAT3 inh 12, TRAIL sens C8 -12, HSP90 refold inh 1, FLuc stim CS 1, FLuc inh counter -4 and PPC-1+TRAIL kill 7.

From PubChem BioAssay
